Data published in ChEMBL document CHEMBL1147016, “Vasorelaxant activity of phthalazinones and related compounds” (Bioorg Med Chem Lett, 2006).

Columns and labels:
[1] = molecular target: T1, Alpha-1D adrenergic receptor (Rattus norvegicus, UniProt P23944); test: Vasorelaxation of phenylephrine-stimulated Wistar rat aorta contraction; format: functional, tissue-based
T1 sequence (P23944 whole entry): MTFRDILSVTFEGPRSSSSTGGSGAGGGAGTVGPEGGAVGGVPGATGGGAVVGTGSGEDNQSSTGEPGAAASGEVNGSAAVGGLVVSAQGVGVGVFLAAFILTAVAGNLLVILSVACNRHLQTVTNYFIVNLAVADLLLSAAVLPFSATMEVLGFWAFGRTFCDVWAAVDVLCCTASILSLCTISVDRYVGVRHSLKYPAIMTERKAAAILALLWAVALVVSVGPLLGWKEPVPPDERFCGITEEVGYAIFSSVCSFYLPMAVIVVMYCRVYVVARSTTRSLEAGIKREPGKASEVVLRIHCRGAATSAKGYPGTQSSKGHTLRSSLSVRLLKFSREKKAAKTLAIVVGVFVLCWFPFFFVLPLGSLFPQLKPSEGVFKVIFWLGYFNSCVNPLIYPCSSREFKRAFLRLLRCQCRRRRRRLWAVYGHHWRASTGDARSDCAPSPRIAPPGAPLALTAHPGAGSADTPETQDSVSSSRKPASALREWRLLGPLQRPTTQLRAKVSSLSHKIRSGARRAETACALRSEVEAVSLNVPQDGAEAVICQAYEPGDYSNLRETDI
How it was run: (§1)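 Isolated rat aorta rings equilibrated 1 h at 2 g resting tension in Krebs solution, changed periodically. Contracted with 10^-5 M phenylephrine; at steady maximal contraction compounds added progressively over 30 min up to 10^-5 M or 10^-4 M. Responses read after 30 min as % relaxation of PE contraction; EC50 calculated when relaxation exceeded 60%.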

[2] = molecular target: T2, Alpha-1D adrenergic receptor (Rattus norvegicus) (UniProt P23944); test: Inhibition of phenylephrine-stimulated Wistar rat aorta contraction at 10 uM; format: functional, tissue-based; set-up: scale not given: the % may be the effect or the level left; how it was run: as §1
T2 sequence (whole entry): T1 sequence (P23944 whole entry)

[3] = molecular target: T2, Alpha-1D adrenergic receptor (Rattus norvegicus); test: Inhibition of phenylephrine-stimulated Wistar rat aorta contraction at 100 uM; format: functional, tissue-based; set-up: scale not given: the % may be the effect or the level left; how it was run: as §1
[4] = molecular target: T3, Alpha-1A adrenergic receptor (Rattus norvegicus) (UniProt P43140); test: Affinity to Adrenergic alpha-1A receptor in Wistar rat vas deferens; format: tissue-based
T3 sequence (whole entry): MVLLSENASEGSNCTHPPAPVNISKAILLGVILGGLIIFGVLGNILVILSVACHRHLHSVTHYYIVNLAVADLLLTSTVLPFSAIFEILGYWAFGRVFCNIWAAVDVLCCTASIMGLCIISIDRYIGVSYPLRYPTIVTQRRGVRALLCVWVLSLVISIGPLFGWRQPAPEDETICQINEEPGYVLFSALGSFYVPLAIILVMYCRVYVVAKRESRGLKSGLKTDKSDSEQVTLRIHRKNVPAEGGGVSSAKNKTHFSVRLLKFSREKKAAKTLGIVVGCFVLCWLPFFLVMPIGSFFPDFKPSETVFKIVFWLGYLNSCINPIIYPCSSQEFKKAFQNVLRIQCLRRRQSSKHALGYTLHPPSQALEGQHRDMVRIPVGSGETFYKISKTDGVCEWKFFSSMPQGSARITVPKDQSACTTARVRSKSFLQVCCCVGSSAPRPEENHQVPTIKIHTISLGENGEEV
How it was run: (§2)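 Wistar rat vas deferens cleaned of connective tissue, held in Krebs–Henseleit at 37 °C, 95% O2–5% CO2, 1 g resting tension. Control noradrenaline concentration–response curve obtained, tissue then equilibrated with a fixed compound concentration for at least 30 min before a second NA curve. Time-matched controls; responses as % of control maximum; means ± SE.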

[5] = molecular target: T4, Alpha-1B adrenergic receptor (Rattus norvegicus) (UniProt P15823); test: Affinity to Adrenergic alpha-1B receptor in Wistar rat spleen; format: tissue-based
T4 sequence (whole entry): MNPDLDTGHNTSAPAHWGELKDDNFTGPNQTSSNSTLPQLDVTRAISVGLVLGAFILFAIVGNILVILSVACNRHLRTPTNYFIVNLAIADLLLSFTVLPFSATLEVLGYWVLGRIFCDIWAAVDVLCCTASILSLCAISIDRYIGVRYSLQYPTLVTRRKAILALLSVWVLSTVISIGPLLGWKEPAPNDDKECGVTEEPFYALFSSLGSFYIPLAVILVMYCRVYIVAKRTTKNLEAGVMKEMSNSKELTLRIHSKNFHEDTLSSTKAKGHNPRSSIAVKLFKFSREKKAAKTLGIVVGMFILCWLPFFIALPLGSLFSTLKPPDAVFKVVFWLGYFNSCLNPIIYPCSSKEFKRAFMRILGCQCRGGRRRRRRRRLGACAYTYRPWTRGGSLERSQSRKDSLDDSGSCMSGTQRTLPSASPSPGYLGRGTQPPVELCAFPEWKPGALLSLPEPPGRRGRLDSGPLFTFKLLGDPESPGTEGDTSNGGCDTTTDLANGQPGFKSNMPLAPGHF
How it was run: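 Longitudinal rat spleen strips at 1 g tension in Krebs, 37 °C. After stabilisation, single 10^-4 M phenylephrine dose, washout, then PE dose–response curves on two separate strips, control and after 30 min incubation with compound. Values as % of the first PE response.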

[6] = molecular target: T2, Alpha-1D adrenergic receptor (Rattus norvegicus); test: Affinity to Adrenergic Alpha-1D receptor in Wistar rat aorta; format: tissue-based
How it was run: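 Rat aorta rings stabilised, then cumulative vasoconstrictor additions until plateau; contraction as % of control response. Protocol repeated after 30 min compound incubation.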

[7] = molecular target: T3, Alpha-1A adrenergic receptor (Rattus norvegicus); test: Inhibition of noradrenaline-stimulated Wistar rat vas deferens contraction at 1 uM; format: functional; how it was run: as §2
[8] = molecular target: T3, Alpha-1A adrenergic receptor (Rattus norvegicus); test: Inhibition of noradrenaline-stimulated Wistar rat vas deferens contraction at 10 uM; format: functional; how it was run: as §2
[9] = molecular target: T5, Alpha-1A adrenergic receptor (Rattus norvegicus, UniProt P43140); test: Vasorelaxation of noradrenaline-stimulated Wistar rat vas deferens contraction; format: functional, tissue-based; how it was run: as §2
T5 sequence (P43140 whole entry): T3 sequence (whole entry)

| SMILES | EC50 [1] | Activity [2] | further results |
| --- | --- | --- | --- |
| COc1ccc(Cc2nn(-c3ccccc3)c(=O)c3ccccc23)cc1OC | > 100 µM |  |  |
| CCn1nc(Cc2ccc(SC)cc2)c2ccccc2c1=O | > 100 µM |  |  |
| CSc1ccc(Cc2nn(C)c(=O)c3ccccc23)cc1 | 0.93 µM | 87.2% |  |
| Cn1nc(Cc2ccccc2Cl)c2ccccc2c1=O | 1.4 µM | 84% |  |
| COc1ccc(Cc2nn(C)c(=O)c3ccccc23)cc1 | < 100 µM |  | Activity [3]: 61.6% |
| CCCCn1nc(Cc2ccc(SC)cc2)c2ccccc2c1=O | > 100 µM |  |  |
| COc1ccc(Cc2nn(-c3ccc(Br)cc3)c(=O)c3ccccc23)cc1OC | > 100 µM |  |  |
| O=c1c2ccccc2c(Cc2ccc(Cl)cc2)nn1-c1ccc(Br)cc1 | > 30 µM |  |  |
| CSc1ccc(Cc2nn(-c3ccc(Br)cc3)c(=O)c3ccccc23)cc1 | > 100 µM |  |  |
| CCn1nc(Cc2ccc(OC)c(OC)c2)c2ccccc2c1=O | 5.3 µM |  |  |
| COc1ccc(CCc2cc(O)cc(OC)c2C(=O)N2CCCCC2)cc1 |  |  | Activity [3]: 51% |
| O=c1[nH]nc(Cc2ccccc2)c2ccccc12 | ≤ 10 µM | 53% |  |
| Cn1nc(Cc2ccc(Cl)cc2)c2ccccc2c1=O | 0.43 µM | 99.3% | pD'2 [4]: 6.1; pD'2 [5]: 5.55; pD'2 [6]: 5.4; inhibition [7]: 61.5%; inhibition [8]: 95.4%; EC50 [9]: 0.81 µM |
| COc1ccc(Cc2nn(C)c(=O)c3ccccc23)cc1OC | 2.2 µM | 67.7% |  |
| CCCCn1nc(Cc2ccc(Cl)cc2)c2ccccc2c1=O | > 100 µM |  |  |
| CSc1ccc(Cc2nn(-c3ccc([N+](=O)[O-])cc3)c(=O)c3ccccc23)cc1 | > 100 µM |  |  |
| CC(C)(C)n1nc(Cc2ccc(Cl)cc2)c2ccccc2c1=O | > 100 µM |  |  |
| Cn1nc(Cc2cccc3ccccc23)c2ccccc2c1=O | 14 µM | 39.8% |  |
| Cn1nc(Cc2ccc(Cl)c(Cl)c2)c2ccccc2c1=O | 4.9 µM | 60.3% |  |
| CCCCn1nc(Cc2ccc(OC)c(OC)c2)c2ccccc2c1=O | 5.4 µM |  |  |
| COc1ccc(Cc2nnc(O)c3ccccc23)cc1OC | 3.7 µM | 83.8% |  |
| Oc1nnc(Cc2ccc(Cl)cc2)c2ccccc12 |  | 89.9% | pD'2 [4]: 5.4; inhibition [7]: 16.3%; inhibition [8]: 76.3% |
| COc1ccc(CC(=O)c2ccccc2C(=O)N2CCCCC2)cc1OC |  | 30% |  |
| Oc1nnc(Cc2ccc(Cl)cc2Cl)c2ccccc12 | < 10 µM | 61.3% |  |
| COc1ccc(Cc2nnc(O)c3ccccc23)cc1 | > 10 µM |  | Activity [3]: 39.3% |
| COc1ccc(C(=O)C(=O)c2ccccc2C(=O)N2CCCCC2)cc1OC |  | 70% |  |

| SMILES | EC50 [1] | Activity [2] | further results |
| --- | --- | --- | --- |
| COc1ccc(Cc2nn(C(C)(C)C)c(=O)c3ccccc23)cc1OC | 10 µM |  |  |
| Oc1nnc(Cc2ccccc2Cl)c2ccccc12 | 1.9 µM | 76.3% |  |
| COc1cc(Cc2nn(C)c(=O)c3ccccc23)cc(OC)c1OC | > 10 µM | 16.7% |  |
| COc1ccc(CCc2cc(O)cc(OC)c2C(=O)O)cc1 |  |  | Activity [3]: 34% |
| C=CCn1nc(Cc2ccc(SC)cc2)c2ccccc2c1=O | > 100 µM |  |  |
| CCn1nc(Cc2ccc(Cl)cc2)c2ccccc2c1=O | 1.3 µM |  |  |
| COc1ccc(Cc2nn(-c3ccc([N+](=O)[O-])cc3)c(=O)c3ccccc23)cc1OC | > 100 µM |  |  |
| C=CCn1nc(Cc2ccc(OC)c(OC)c2)c2ccccc2c1=O | 9.8 µM |  |  |
| CSc1ccc(Cc2nn(-c3ccccc3)c(=O)c3ccccc23)cc1 | > 100 µM |  |  |
| Cn1nc(Cc2ccc3c(c2)OCO3)c2ccccc2c1=O | 0.93 µM | 90.2% |  |
| Oc1nnc(Cc2ccc3c(c2)OCO3)c2ccccc12 | 2.9 µM | 86.7% | pD'2 [4]: 5.5; inhibition [7]: 24.3%; inhibition [8]: 78.8%; EC50 [9]: 3 µM |
| Cn1nc(Cc2ccccc2)c2ccccc2c1=O | ≤ 10 µM | 55.7% | pD'2 [4]: 5.8; inhibition [7]: 36.6%; inhibition [8]: 98.8%; EC50 [9]: 1.5 µM |
| Oc1nnc(Cc2ccc3ccccc3c2)c2ccccc12 | > 10 µM | 43.9% |  |
| OC1(Cc2ccc3c(c2)OCO3)c2ccccc2C2=NCCN21 (stereo unspecified) |  | 47% |  |
| O=c1[nH]nc(Cc2ccc(Cl)cc2)c2ccccc12 | 0.79 µM |  | EC50 [9]: 3.9 µM |
| COc1cc(Cc2nnc(O)c3ccccc23)cc(OC)c1OC | > 100 µM |  | Activity [3]: 34.3% |
| O=c1c2ccccc2c(Cc2ccc(Cl)cc2)nn1-c1ccccc1 | > 100 µM |  |  |
| C=CCn1nc(Cc2ccc(Cl)cc2)c2ccccc2c1=O | 2.6 µM |  | pD'2 [4]: 5.4; inhibition [7]: 16.9%; inhibition [8]: 70.4%; EC50 [9]: 4.4 µM |
| Cn1nc(Cc2ccc3ccccc3c2)c2ccccc2c1=O | > 10 µM | 44.6% |  |
| CSc1ccc(Cc2n[nH]c(=O)c3ccccc23)cc1 | 5.5 µM |  |  |
| O=c1c2ccccc2c(Cc2ccc(Cl)cc2)nn1-c1ccc([N+](=O)[O-])cc1 | 29 µM |  |  |
| CSc1ccc(Cc2nnc(O)c3ccccc23)cc1 |  | 66% |  |
| Cn1nc(Cc2ccc(Cl)cc2Cl)c2ccccc2c1=O | 1.2 µM | 80.7% |  |
| Oc1nnc(Cc2cccc3ccccc23)c2ccccc12 | 4.4 µM | 79.2% |  |
| CSc1ccc(Cc2nn(C(C)(C)C)c(=O)c3ccccc23)cc1 | > 100 µM |  |  |
| Oc1nnc(Cc2ccc(Cl)c(Cl)c2)c2ccccc12 | ≤ 10 µM | 53.8% |  |
